# Experimental data: ChEMBL document CHEMBL4339192, “De Novo Designed Amphipathic α-Helical Antimicrobial Peptides Incorporating Dab and Dap Residues on the Polar Face To Treat the Gram-Negative Pathogen, Acinetobacter baumannii” (J Med Chem, 2019)
# Where a SMILES comes first, the peptide text is derived from it. [ ]: non-standard residue; d: D form. Dab = NCC[C@H](N)C(=O)O
# Tests used:
# [1] = Therapeutic index, ratio of HC50 for human RBC to MIC for polymyxin B/colistin-resistant Acinetobacter baumannii M89951; format: toxicity; details: human red blood cells, read-out: TI
# Summary of the method: (§1)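 T.I. = HC50/MIC. For HC50, peptide (quantified by amino acid analysis) was two-fold serially diluted over 12 concentrations up to 1000 μg/mL. It was incubated with 1% fresh human erythrocytes in PBS, pH 7.4, for 18 h at 37 °C. After 800g centrifugation, hemoglobin was read at 570 nm against water (100%) and no-peptide (0%) controls. HC50 came from a lysis-versus-concentration plot, average of 3 replicates.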
# [2] = system: Acinetobacter baumannii; experiment: Antibacterial activity against Acinetobacter baumannii isolate 963659 measured after 24 hrs by microtiter dilution method; format: functional; details: isolate 963659, 24 h
# Summary of the method: (§2)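 Broth microdilution in Mueller-Hinton (MH) medium. […] Plates were incubated 24 h at 37 °C. MIC was the lowest peptide concentration that inhibited growth, based on three sets of replicates.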
# [3] = system: Acinetobacter baumannii; experiment: Antibacterial activity against Acinetobacter baumannii isolate 1035166 measured after 24 hrs by microtiter dilution method; format: functional; details: isolate 1035166, 24 h; summary of the method: as §2
# [4] = system: Acinetobacter baumannii; experiment: Antibacterial activity against Acinetobacter baumannii isolate 1017395 measured after 24 hrs by microtiter dilution method; format: functional; details: isolate 1017395, 24 h; summary of the method: as §2
# [5] = system: Acinetobacter baumannii; experiment: Antibacterial activity against Acinetobacter baumannii isolate 981650 measured after 24 hrs by microtiter dilution method; format: functional; details: isolate 981650, 24 h; summary of the method: as §2
# [6] = system: Acinetobacter baumannii; experiment: Antibacterial activity against Acinetobacter baumannii isolate 968886 measured after 24 hrs by microtiter dilution method; format: functional; details: isolate 968886, 24 h; summary of the method: as §2
# [7] = system: Acinetobacter baumannii; experiment: Antibacterial activity against Acinetobacter baumannii isolate 1007660 measured after 24 hrs by microtiter dilution method; format: functional; details: isolate 1007660, 24 h; summary of the method: as §2
# [8] = Therapeutic index, ratio of HC50 for human RBC to MIC for polymyxin B/colistin-resistant Acinetobacter baumannii M89941; format: toxicity; details: human red blood cells, read-out: TI; summary of the method: as §1
# [9] = system: Acinetobacter baumannii; experiment: Antibacterial activity against Acinetobacter baumannii isolate 1018887 measured after 24 hrs by microtiter dilution method; format: functional; details: isolate 1018887, 24 h; summary of the method: as §2
# [10] = system: Acinetobacter baumannii; experiment: Antibacterial activity against polymyxin B/colistin-resistant Acinetobacter baumannii M89953 measured after 24 hrs by microtiter dilution method; format: functional; details: M89953, 24 h; summary of the method: as §2
# [11] = Therapeutic index, ratio of HC50 for human RBC to MIC for polymyxin B/colistin-resistant Acinetobacter baumannii M89952; format: toxicity; details: human red blood cells, read-out: TI; summary of the method: as §1
# [12] = system: Acinetobacter baumannii; experiment: Antibacterial activity against Acinetobacter baumannii isolate 964304 measured after 24 hrs by microtiter dilution method; format: functional; details: isolate 964304, 24 h; summary of the method: as §2
# [13] = system: Acinetobacter baumannii; experiment: Antibacterial activity against Acinetobacter baumannii isolate 1010245 measured after 24 hrs by microtiter dilution method; format: functional; details: isolate 1010245, 24 h; summary of the method: as §2
# [14] = system: Acinetobacter baumannii; experiment: Antibacterial activity against Acinetobacter baumannii isolate 965463 measured after 24 hrs by microtiter dilution method; format: functional; details: isolate 965463, 24 h; summary of the method: as §2
# [15] = system: Acinetobacter baumannii; experiment: Antibacterial activity against Acinetobacter baumannii isolate 952654 measured after 24 hrs by microtiter dilution method; format: functional; details: isolate 952654, 24 h; summary of the method: as §2
# [16] = Hemolytic activity against human RBC measured after 18 hrs by spectrophotometric method; format: ADME, cell-based, Erythrocyte; details: human red blood cells (erythrocytes)
# Summary of the method: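 Peptide (amount by amino acid analysis), two-fold serial dilutions at 12 concentrations up to 1000 μg/mL, with 1% human erythrocytes in PBS pH 7.4, 37 °C, 18 h. Unlysed cells removed by centrifugation (800g); hemoglobin read at 570 nm. Water-lysed cells = 100%, no-peptide cells = 0%. HC50 from plot of % lysis vs concentration (μM), average of 3 replicates.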
# [17] = system: Acinetobacter baumannii; experiment: Antibacterial activity against Acinetobacter baumannii isolate 1021371 measured after 24 hrs by microtiter dilution method; format: functional; details: isolate 1021371, 24 h; summary of the method: as §2
# [18] = Therapeutic index, ratio of HC50 for human RBC to MIC for polymyxin B/colistin-resistant Acinetobacter baumannii M89953; format: toxicity; details: human red blood cells, read-out: TI; summary of the method: as §1
# [19] = system: Acinetobacter baumannii; experiment: Antibacterial activity against Acinetobacter baumannii isolate 1001611 measured after 24 hrs by microtiter dilution method; format: functional; details: isolate 1001611, 24 h; summary of the method: as §2
# [20] = system: Acinetobacter baumannii; experiment: Antibacterial activity against Acinetobacter baumannii isolate 1010282 measured after 24 hrs by microtiter dilution method; format: functional; details: isolate 1010282, 24 h; summary of the method: as §2
# [21] = system: Acinetobacter baumannii; experiment: Antibacterial activity against Acinetobacter baumannii isolate 1002956 measured after 24 hrs by microtiter dilution method; format: functional; details: isolate 1002956, 24 h; summary of the method: as §2
# [22] = system: Acinetobacter baumannii; experiment: Antibacterial activity against polymyxin B/colistin-resistant Acinetobacter baumannii M89952 measured after 24 hrs by microtiter dilution method; format: functional; details: M89952, 24 h; summary of the method: as §2
# [23] = Therapeutic index, ratio of HC50 for human RBC to MIC for polymyxin B/colistin-resistant Acinetobacter baumannii M89963; format: toxicity; details: human red blood cells, read-out: TI; summary of the method: as §1
# [24] = system: Acinetobacter baumannii; experiment: Antibacterial activity against polymyxin B/colistin-resistant Acinetobacter baumannii M89941 measured after 24 hrs by microtiter dilution method; format: functional; details: M89941, 24 h; summary of the method: as §2
# [25] = system: Acinetobacter baumannii; experiment: Antibacterial activity against polymyxin B/colistin-resistant Acinetobacter baumannii M89955 measured after 24 hrs by microtiter dilution method; format: functional; details: M89955, 24 h; summary of the method: as §2
# [26] = system: Acinetobacter baumannii; experiment: Antibacterial activity against Acinetobacter baumannii 649 measured after 24 hrs in presence of 25% human serum by microtiter dilution method; format: functional; details: Acinetobacter baumannii, 649, 24 h
# Summary of the method: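 Blood strain 649 was tested by MH broth microdilution with and without 25% (v/v) human serum added to the medium. The test used a final inoculum of 5 × 10^5 cfu/mL and incubation at 37 °C. The ratio is the MIC in serum over the MIC in MH alone.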
# [27] = system: Acinetobacter baumannii; experiment: Antibacterial activity against Acinetobacter baumannii 649 measured after 24 hrs by microtiter dilution method; format: functional; details: Acinetobacter baumannii, 649, 24 h; summary of the method: as §2
# [28] = system: Acinetobacter baumannii; experiment: Antibacterial activity against Acinetobacter baumannii isolate 961997 measured after 24 hrs by microtiter dilution method; format: functional; details: isolate 961997, 24 h; summary of the method: as §2
# [29] = system: Acinetobacter baumannii; experiment: Antibacterial activity against polymyxin B/colistin-resistant Acinetobacter baumannii M89963 measured after 24 hrs by microtiter dilution method; format: functional; details: M89963, 24 h; summary of the method: as §2
# [30] = system: Acinetobacter baumannii; experiment: Antibacterial activity against polymyxin B/colistin-resistant Acinetobacter baumannii M89949 measured after 24 hrs by microtiter dilution method; format: functional; details: M89949, 24 h; summary of the method: as §2
# [31] = system: Acinetobacter baumannii; experiment: Antibacterial activity against Acinetobacter baumannii isolate 1035794 measured after 24 hrs by microtiter dilution method; format: functional; details: isolate 1035794, 24 h; summary of the method: as §2
# [32] = Therapeutic index, ratio of HC50 for human RBC to MIC for polymyxin B/colistin-resistant Acinetobacter baumannii M89955; format: toxicity; details: human red blood cells, read-out: TI; summary of the method: as §1
# [33] = system: Acinetobacter baumannii; experiment: Antibacterial activity against polymyxin B/colistin-resistant Acinetobacter baumannii M89951 measured after 24 hrs by microtiter dilution method; format: functional; details: M89951, 24 h; summary of the method: as §2
# [34] = Therapeutic index, ratio of HC50 for human RBC to MIC for polymyxin B/colistin-resistant Acinetobacter baumannii M89949; format: toxicity; details: human red blood cells, read-out: TI; summary of the method: as §1
# [35] = system: Acinetobacter baumannii; experiment: Antibacterial activity against Acinetobacter baumannii isolate 9383370 measured after 24 hrs by microtiter dilution method; format: functional; details: isolate 9383370, 24 h; summary of the method: as §2
# [36] = system: Acinetobacter baumannii; experiment: Antibacterial activity against Acinetobacter baumannii isolate 977751 measured after 24 hrs by microtiter dilution method; format: functional; details: isolate 977751, 24 h; summary of the method: as §2
# [37] = system: Acinetobacter baumannii; experiment: Antibacterial activity against Acinetobacter baumannii isolate 963618 measured after 24 hrs by microtiter dilution method; format: functional; details: isolate 963618, 24 h; summary of the method: as §2
structure (smiles),measurement,setting,value
CC(=O)N[C@H](CCCCN)C(=O)N[C@H](CC(C)C)C(=O)N[C@@H](CCN)C(=O)N[C@H](CO)C(=O)N[C@H](CC(C)C)C(=O)N[C@H](CC(C)C)C(=O)N[C@@H](CCN)C(=O)N[C@@H](C(=O)N[C@H](CC(C)C)C(=O)N[C@H](CO)C(=O)N[C@@H](CCN)C(=O)N[C@H](C)C(=O)N[C@H](CCCCN)C(=O)N[C@H](C)C(=O)N[C@H](C)C(=O)N[C@H](CCCCN)C(=O)N[C@H](CC(C)C)C(=O)N[C@@H](CCN)C(=O)N[C@@H](C(=O)N[C@H](CC(C)C)C(=O)N[C@H](CC(C)C)C(=O)N[C@@H](CCN)C(=O)N[C@H](C)C(=O)N[C@H](CC(C)C)C(=O)N[C@H](CO)C(=O)N[C@@H](CCN)C(N)=O)[C@H](C)O)[C@H](C)O (Ac-[dK][dL][Dab][dS][dL][dL][Dab][dT][dL][dS][Dab][dA][dK][dA][dA][dK][dL][Dab][dT][dL][dL][Dab][dA][dL][dS][Dab]-NH2),selectivity ratio,[1],> 742
same,MIC,[2],0.7 µM
same,MIC,[3],0.7 µM
same,MIC,[4],3 µM
same,MIC,[5],0.7 µM
same,MIC,[6],1.5 µM
same,MIC,[7],0.7 µM
same,selectivity ratio,[8],> 742
same,MIC,[9],0.7 µM
same,MIC,[10],1.4 µM
same,selectivity ratio,[11],> 742
same,MIC,[12],1.5 µM
same,MIC,[13],0.7 µM
same,MIC,[14],3 µM
same,MIC,[15],1.5 µM
same,HC50 at 18 h,[16],> 742 µM
same,MIC,[17],1.5 µM
same,selectivity ratio,[18],> 742
same,MIC,[19],0.7 µM
same,MIC,[20],0.7 µM
same,MIC,[21],0.7 µM
same,MIC,[22],0.7 µM
same,selectivity ratio,[23],> 742
same,MIC,[24],0.7 µM
same,MIC,[25],0.7 µM
same,MIC,[26],0.2 µM
same,MIC,[27],0.7 µM
same,MIC,[28],0.7 µM
same,MIC,[29],1.4 µM
same,MIC,[30],0.7 µM
same,MIC,[31],1.5 µM
same,selectivity ratio,[32],> 742
same,MIC,[33],1.4 µM
same,selectivity ratio,[34],> 742
same,MIC,[35],0.7 µM
same,MIC,[36],0.7 µM
same,MIC,[37],0.7 µM
